Source: PubChem BioAssay
GPR7 antag – antagonists of human GPR7 (neuropeptides B/W receptor 1); GPR7-expressing cells, fluorescence antagonist assay; inhibition, % at 4.4 µM; actives 1.1% (n = 290,000); AID 1861; in the data active = inhibition above about 16%, passing the limit was not always enough;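 note: cells stimulated with the agonist NPW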
Target sequence (P48145 whole entry, looked up): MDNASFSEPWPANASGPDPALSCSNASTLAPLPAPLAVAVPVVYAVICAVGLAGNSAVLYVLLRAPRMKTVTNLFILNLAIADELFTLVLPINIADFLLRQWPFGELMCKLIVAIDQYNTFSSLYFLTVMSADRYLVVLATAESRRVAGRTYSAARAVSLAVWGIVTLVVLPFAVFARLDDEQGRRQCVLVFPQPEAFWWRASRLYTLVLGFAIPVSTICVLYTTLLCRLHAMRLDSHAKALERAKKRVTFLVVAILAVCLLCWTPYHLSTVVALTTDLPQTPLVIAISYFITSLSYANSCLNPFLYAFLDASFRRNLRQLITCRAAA
OX1R antag-1 – antagonists of human orexin 1 receptor; CHO/OX1R cells, Fluo-8 calcium fluorescence, orexin A; O43613; actives 0.43% (n = 330,000); inhibition, % at 5 µM;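 active = inhibition above its plate's threshold, mean inhibition of all tested compounds on the plate plus 3 SD, cut at about 37% in these data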
TAAR1 antag – human TAAR1 antagonism. AID 624466. CHO RD-HGA16 TAAR1, Fluo-8 calcium fluorescence, antagonist. actives 1.5% (n = 360,000). inhibition, % at 3 µM;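 active = inhibition above a per-plate cutoff, the mean inhibition of test compounds on that plate plus 3 SD, cut at about 49% in these data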
Target sequence (Q96RJ0 whole entry, looked up): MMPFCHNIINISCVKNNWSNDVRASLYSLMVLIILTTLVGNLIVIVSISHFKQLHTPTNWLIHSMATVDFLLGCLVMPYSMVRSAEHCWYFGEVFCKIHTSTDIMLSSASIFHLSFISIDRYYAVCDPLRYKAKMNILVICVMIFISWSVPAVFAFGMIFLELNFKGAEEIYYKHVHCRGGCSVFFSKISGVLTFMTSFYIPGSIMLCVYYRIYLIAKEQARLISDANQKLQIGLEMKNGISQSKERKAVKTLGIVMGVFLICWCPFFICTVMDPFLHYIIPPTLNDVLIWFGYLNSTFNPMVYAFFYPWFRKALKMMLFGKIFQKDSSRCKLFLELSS
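Test system – hTAAR1-expressing CHO RD-HGA16 cells, Gα16-coupled · Also added – β-PEA at EC80 concentration, post-compound challenge · Compound – 3 µM, single point · Incubation – dye loading 75 min at 37 °C, then 30 min room temperature · Measured by – Fluo-8 intracellular calcium dye fluorescence, real-time kinetic reads · Benchmarks – vehicle and agonist controls · Replicates – singlicate, one well per test compound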
CHO parental Ca – signal in parental CHO cells, OX1R antagonist counter-screen; inhibition, % at 5.6 µM; actives 0.63% (n = 330,000); parental CHO-K1, ATP-induced calcium, Fluo-8 fluorescence;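 active = inhibition above that plate's mean sample inhibition plus 3 SD, cut at about 26% in these data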
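Test system: parental CHO cells; detection: calcium-sensitive Fluo-8 fluorescence; evaluation: percent inhibition of calcium signal; also added: ATP as calcium-mobilizing challenge; repeats: one well per compound; control set: ATP-challenged DMSO wells low, unchallenged DMSO wells high; compound: single nominal dose of 5.6 µM per compound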
TAAR1 ag – human TAAR1 agonism | Q96RJ0 | CHO RD-HGA16 TAAR1, Fluo-8 calcium fluorescence; vehicle wells 0%, saturating PEA agonist 100% | activation, % at 3 µM | actives 0.99% (n = 360,000);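 active = activation above the mean activation of all test compounds in the run plus 3 SD, cut at about 38% in these data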
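System: CHO-derived RD-HGA16 cells with stable Gα16 and human TAAR1. Times: 17-24 h plating, Fluo-8 75 min 37 °C, 30 min RT. Measured by: calcium-sensitive Fluo-8 signal, excitation 470-495, emission 515-575 nm. Read-out basis: % activation relative to PEA EC100 response. Control set: DMSO and PEA EC100. Repeats: no replicates (n 1).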
OX1R antag-2 – OX1R (human) antagonism | O43613 | actives 1.8% (n = 330,000) | OX1R-expressing cells, FRET antagonist read-out | inhibition, % at 6.6 µM; in the data active = inhibition mostly above about 38%, no sharp cut-off; inactive = mostly below about 40%
TAAR1 nonsel count – nonselective antagonist in TAAR1 antagonist counter-screen; shares compounds with TAAR1 antag; counterscreen cell line, calcium fluorescence, antagonist mode; inhibition, % at 3 µM; actives 77% (n = 2,400); in the data active = inhibition above about 22%;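 note: CHO-Ga16 host cells stimulated with ATP at an EC80 level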
TAAR1 antag conf – human TAAR1 antagonism, confirmed; shares compounds with TAAR1 antag; TAAR1-expressing cells, fluorescence antagonist read-out; inhibition, % at 3 µM; actives 40% (n = 2,400); in the data active = inhibition above about 49%;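 note: CHO-Ga16 host cells challenged with agonist PEA near its EC80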
Ga16 nonsel ag – nonselective Ga16 agonist in TAAR1 antagonist counter-screen; shares compounds with TAAR1 antag; Ga16-expressing cells, calcium fluorescence, agonist counterscreen; activation, % at 3 µM; actives 18% (n = 2,400); in the data active = activation above about 12%
TAAR1 ag count – TAAR1 agonism, antagonist counter-screen. shares compounds with TAAR1 antag. hTAAR1 cell line, fluorescence activation, agonist mode. activation, % at 3 µM. actives 2% (n = 2,400); in the data active = activation above about 37%;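 note: CHO cells stably expressing TAAR1 with calcium dye readout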
Large screens that a line does not name were inactive (follow-up assays come after a bar, where shown). In the library only some 4.6% were active in any assay of this set; here they are far more common.

CCOc1cc(N2CCOCC2)c(OCC)cc1NC(=O)CSc1nnc(N)s1	TAAR1 antag 100 (no result: GPR7 antag) | TAAR1 nonsel count inactive | TAAR1 antag conf inactive | Ga16 nonsel ag inactive | TAAR1 ag count inactive
COc1nc(N)c(C#N)c(-c2ccc(N(C)CCC#N)cc2)c1C#N	TAAR1 antag 81 | TAAR1 nonsel count 29 | TAAR1 antag conf 52 | Ga16 nonsel ag 17 | TAAR1 ag count inactive
CCOc1ccc(N(Cc2cc3cc(OC)ccc3[nH]c2=O)S(C)(=O)=O)cc1	none
Cc1cc(C(=O)NCCN2C(=O)S/C(=C\c3cccs3)C2=O)ccc1[N+](=O)[O-]	TAAR1 antag 57 | TAAR1 nonsel count 38 | TAAR1 antag conf inactive | Ga16 nonsel ag inactive | TAAR1 ag count inactive
CCCCCC[N+](C)(C)CCSSCC[N+](C)(C)CCCCCC	none
COC(=O)c1cc2c(c3c4ccccc4n(S(=O)(=O)c4ccc(OC)cc4)c13)C(=O)N(C)C2	none (no result: GPR7 antag, OX1R antag-1, CHO parental Ca, OX1R antag-2)
COC(=O)C1=C(C)N(Cc2ccc(F)cc2)C(=S)NC1c1cccc(Br)c1 (configuration not stated)	TAAR1 antag 54 (no result: GPR7 antag, OX1R antag-1, CHO parental Ca, OX1R antag-2) | TAAR1 nonsel count inactive | TAAR1 antag conf inactive | Ga16 nonsel ag inactive | TAAR1 ag count inactive
O=C(NCc1cc(C(F)(F)F)ccc1Cl)c1cccc2c1C(=O)c1ccc(N3CCOCC3)cc1S2(=O)=O	TAAR1 antag 60 (no result: GPR7 antag) | TAAR1 nonsel count 33 | TAAR1 antag conf 50 | Ga16 nonsel ag 22 | TAAR1 ag count inactive
CC(=O)Nc1ccc(Nc2nc(-c3ccccc3)nc3ccccc23)cc1	TAAR1 antag 59 | TAAR1 nonsel count 34 | TAAR1 antag conf 56 | Ga16 nonsel ag inactive | TAAR1 ag count inactive
CCC(CO)Oc1cc(NCc2cccc(OC)c2)c2ncn(C(C)C)c2c1 (configuration not stated)	TAAR1 antag 106 (no result: GPR7 antag) | TAAR1 nonsel count inactive | TAAR1 antag conf inactive | Ga16 nonsel ag inactive | TAAR1 ag count inactive
Cc1ccc(/C=N/NC(=O)CSc2nnc(-c3ccc(Cl)cc3)n2-c2ccc(Cl)cc2)o1	TAAR1 antag 56 | TAAR1 nonsel count 22 | TAAR1 antag conf 52 | Ga16 nonsel ag inactive | TAAR1 ag count inactive
CCN1CCN(S(=O)(=O)c2cccc3nsnc23)CC1	none
C=CCn1c(O)c(N=Nc2ccccc2[N+](=O)[O-])c2ccccc21	none (no result: GPR7 antag, OX1R antag-1, CHO parental Ca, OX1R antag-2)
COc1ccc(C(=O)N2CCC2(C)C(=O)NC(C)C)cc1 (configuration not stated)	none (no result: GPR7 antag, OX1R antag-1, CHO parental Ca, OX1R antag-2)
COc1ccc(CCC(=O)N2c3ccccc3N=C(c3ccc(C(F)(F)F)cc3)C2C(=O)NC(C)C)cc1 (configuration not stated)	none (no result: GPR7 antag, OX1R antag-1, CHO parental Ca, OX1R antag-2)
COc1cc(NC(=O)c2cc3ccccc3cc2OC)ccc1NC(=O)c1cccs1	TAAR1 antag 85 | TAAR1 nonsel count 23 | TAAR1 antag conf 51 | Ga16 nonsel ag inactive | TAAR1 ag count inactive
COc1cc(NC(=O)c2ccccc2Cl)ccc1NC(=O)c1cccs1	none
Cc1cc(C(=O)NCc2cccs2)ccc1[N+](=O)[O-]	none
COc1ccccc1CNC(=O)C1(C)CCN1C(=O)Cc1ccc(-c2ccccc2)cc1 (configuration not stated)	none (no result: GPR7 antag, OX1R antag-1, CHO parental Ca, OX1R antag-2)
Oc1ccccc1C1=Nc2nc3ccccc3n2C(c2ccccc2)C1 (configuration not stated)	TAAR1 antag 54 | TAAR1 nonsel count 31 | TAAR1 antag conf inactive | Ga16 nonsel ag inactive | TAAR1 ag count inactive
COc1cc(NC(=O)c2cc3ccccc3o2)c(OC)cc1Cl	TAAR1 antag 55 | TAAR1 nonsel count inactive | TAAR1 antag conf 54 | Ga16 nonsel ag inactive | TAAR1 ag count inactive
O=C(CSc1n[nH]c(=O)n1C1CC1)Nc1cc(Cl)ccc1Oc1ccccc1	TAAR1 antag 79, CHO parental Ca 33 | TAAR1 nonsel count 47 | TAAR1 antag conf 66 | Ga16 nonsel ag 14 | TAAR1 ag count inactive
O=S(=O)(c1ccccc1)N1CCN(c2nc(-c3cccnc3)nc3ccccc23)CC1	TAAR1 antag 69 (no result: GPR7 antag, OX1R antag-1, CHO parental Ca, OX1R antag-2) | TAAR1 nonsel count 26 | TAAR1 antag conf inactive | Ga16 nonsel ag inactive | TAAR1 ag count inactive
Nc1ccn([C@@H]2O[C@H](C(=O)N[C@H](Cc3ccccc3)C(=O)Nc3ccc4scnc4c3)[C@@H](O)[C@H]2O)c(=O)n1	none (no result: GPR7 antag, OX1R antag-1, CHO parental Ca, OX1R antag-2)
N#Cc1ccc(CSc2nnc(-c3ccncc3)n2CCc2ccccc2)cc1	none
COc1ccc(OC)c(NC(=O)CC2SC(=Nc3ccccc3)N(CCc3ccccn3)C2=O)c1 (configuration not stated)	none
CN(C)c1ccc(C(=O)NCC2CCN(C(=O)C(=O)c3cccs3)CC2)cc1	none (no result: GPR7 antag, OX1R antag-1, CHO parental Ca, OX1R antag-2)
CCN=C1SC(C(=O)Nc2cccc(OCC)c2)CC(=O)N1CC (configuration not stated)	TAAR1 antag 74 | TAAR1 nonsel count 36 | TAAR1 antag conf 60 | Ga16 nonsel ag inactive | TAAR1 ag count inactive
